In ChEMBL document CHEMBL1157095, “Antimalarial versus cytotoxic properties of dual drugs derived from 4-aminoquinolines and Mannich bases: interaction with DNA” (J Med Chem, 2010):
Active and inactive are the calls of the source. The calls are words filed in the database; no cut-off is given here.

How the values were obtained:
Plasmodium falciparum [1] = assay: Antiplasmodial activity against chloroquine-susceptible Plasmodium falciparum FCM29 infected in human erythrocytes assessed as inhibition of [3H]hypoxanthine uptake after 48 hrs; assay type: functional, organism-based
Summary of the method: (§1)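 Strains were cultured in A-positive human blood in RPMI 1640 with 10% human serum, 25 mM HEPES and 25 mM NaHCO3, under 10% O2/5% CO2/85% N2 at 37 °C. Microtests used 0.5% parasitemia and 1.5% hematocrit. Tritiated hypoxanthine (1 μCi/well) was added at time zero, then 48 h incubation, freeze-thaw, harvest and scintillation counting. IC50 was taken by nonlinear regression against drug-free controls.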

Plasmodium falciparum [2] = assay: Antiplasmodial activity against chloroquine-susceptible Plasmodium falciparum K14 infected in human erythrocytes assessed as inhibition of [3H]hypoxanthine uptake after 48 hrs; assay type: functional, organism-based; summary of the method: as §1
Plasmodium falciparum [3] = assay: Antiplasmodial activity against chloroquine-susceptible Plasmodium falciparum FCR3 infected in human erythrocytes assessed as inhibition of [3H]hypoxanthine uptake after 48 hrs; assay type: functional, organism-based; summary of the method: as §1
Plasmodium falciparum [4] = assay: Antiplasmodial activity against chloroquine-susceptible Plasmodium falciparum 3D7 infected in human erythrocytes assessed as inhibition of [3H]hypoxanthine uptake after 48 hrs; assay type: functional, organism-based
Summary of the method: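 Culture in RPMI 1640 with 10% human serum, 25 mM HEPES, 25 mM NaHCO3, A-positive blood, 10% O2/5% CO2/85% N2, 37 C. Isotopic microtest: 0.5% parasitemia, 1.5% hematocrit, 1 μCi tritiated hypoxanthine at time zero, 48 h; freeze-thaw lysis, filter harvest, scintillation count. IC50 = 50% uptake versus drug-free control, nonlinear regression of log dose-response curves.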

Plasmodium falciparum [5] = assay: Antiplasmodial activity against chloroquine-susceptible Plasmodium falciparum L1 infected in human erythrocytes assessed as inhibition of [3H]hypoxanthine uptake after 48 hrs; assay type: functional, organism-based; summary of the method: as §1
Plasmodium falciparum [6] = assay: Antiplasmodial activity against chloroquine-susceptible Plasmodium falciparum D6 infected in human erythrocytes assessed as inhibition of [3H]hypoxanthine uptake after 48 hrs; assay type: functional, organism-based; summary of the method: as §1
Plasmodium falciparum [7] = assay: Antiplasmodial activity against chloroquine-susceptible Plasmodium falciparum PA infected in human erythrocytes assessed as inhibition of [3H]hypoxanthine uptake after 48 hrs; assay type: functional, organism-based; summary of the method: as §1
Plasmodium falciparum [8] = assay: Antiplasmodial activity against chloroquine-susceptible Plasmodium falciparum Bres infected in human erythrocytes assessed as inhibition of [3H]hypoxanthine uptake after 48 hrs; assay type: functional, organism-based; summary of the method: as §1
Plasmodium falciparum [9] = assay: Antiplasmodial activity against chloroquine-susceptible Plasmodium falciparum 8425 infected in human erythrocytes assessed as inhibition of [3H]hypoxanthine uptake after 48 hrs; assay type: functional, organism-based; summary of the method: as §1
Plasmodium falciparum [10] = assay: Antiplasmodial activity against chloroquine-susceptible Plasmodium falciparum W2 infected in human erythrocytes assessed as inhibition of [3H]hypoxanthine uptake after 48 hrs; assay type: functional, organism-based; summary of the method: as §1
Plasmodium falciparum [11] = assay: Antiplasmodial activity against chloroquine-susceptible Plasmodium falciparum K2 infected in human erythrocytes assessed as inhibition of [3H]hypoxanthine uptake after 48 hrs; assay type: functional, organism-based; summary of the method: as §1
Plasmodium falciparum [12] = assay: Antiplasmodial activity against chloroquine-susceptible Plasmodium falciparum Voll infected in human erythrocytes assessed as inhibition of [3H]hypoxanthine uptake after 48 hrs; assay type: functional, organism-based; summary of the method: as §1
Nucleic Acid [13] = assay: Binding affinity to pUC18 DNA at pH 7.5 by spectrofluorimetry analysis; assay type: nucleic-acid assay
Summary of the method: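 A 1-10 μM drug solution was titrated at room temperature with linearized pUC18 DNA (50% AT), 0.1-50 μM base pairs final, in TE buffer with 5 mM NaCl (ionic strength 12 mM). Fluorescence used excitation at 320 nm and emission at 340-500 nm, corrected for buffer and instrument response. Kd = DNA concentration giving half-bound drug.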

Nucleic Acid [14] = assay: Binding affinity to polydAdT DNA containing 100% AT assessed as middle of the peak at half height melting temperature at 1 uM by spectrophotometry analysis; assay type: nucleic-acid assay
Summary of the method: (§2)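 Drug at 1 μM was mixed with DNA at 15 μM base pairs (15:1 bp:drug) in TE with 5 mM NaCl. Absorbance at 260 nm was recorded from 30-97 °C at 0.5 °C/min, with readings every 0.5 °C. Curves were normalized, smoothed and differentiated. Tmmax = derivative peak maximum; Tmint = middle of the integrated area; Tm1/2 = middle of the peak at half height.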

NCH89 = assay: Antiproliferative activity against human carmustine-resistant NCH-89 cells assessed as BrdU incorporation after 48 hrs; assay type: functional, cell-based; conditions: NCH89, 48 h
Summary of the method: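 NCH89 glioblastoma cells were seeded at 7 × 10^3 cells/well in replicate wells for 24 h. Compound was then added at 0.1-100 μM. After 48 h, BrdU was added at 100 μM final, and incorporation was detected with a BrdU labeling/detection kit.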

Nucleic Acid [15] = assay: Binding affinity to pUC18 DNA containing 50% AT assessed as maximum melting temperature at 1 uM by spectrophotometry analysis; assay type: nucleic-acid assay; summary of the method: as §2
Mus musculus [16] = assay: Toxicity in ip dosed Swiss mouse assessed as mortality at 30 mg/kg, ip; assay type: organism-based; design: dose 30 mg/kg, route intraperitoneal; conditions: in vivo
Summary of the method: (§3)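 Peters 4-day suppressive test, P. berghei ANKA: 18-20 g mice infected iv with 2 × 10^6 parasitized red cells day 0; compounds freshly made in 10% DMSO in sterile PBS, given ip from 2 h postinfection and on days 1-3; daily dose 30 mg/kg or 50 mg/kg; deaths recorded.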

Plasmodium berghei = assay: Antiplasmodial activity against Plasmodium berghei ANKA infected in Swiss mice (Mus musculus) assessed as reduction of parasitaemia at 50 mg/kg, intraperitoneally daily for 4 days; assay type: functional, organism-based; design: dose 50 mg/kg
Summary of the method: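 Swiss mice (18-20 g) infected intravenously on day 0 with 2 × 10^6 P. berghei ANKA parasitized red cells. Compound was freshly prepared in 10% DMSO in sterile PBS and given ip, first 2 h postinfection, then on days +1-3 (4-day suppressive test). On day +4, parasitemia was counted microscopically on Giemsa-stained tail-blood films.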

Plasmodium falciparum [17] = assay: Antiplasmodial activity against chloroquine-resistant Plasmodium falciparum Dd2 infected in human erythrocytes assessed as inhibition of [3H]hypoxanthine uptake after 48 hrs; assay type: functional, organism-based
Summary of the method: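 Ring-stage infected erythrocytes (0.5% parasitemia, 2.5% hematocrit) exposed to compounds 48 h, then radioactive hypoxanthine 24 h; radioactivity in precipitable material taken as proliferation index for IC50.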

Mus musculus [18] = assay: Toxicity in ip dosed Swiss mouse assessed as mortality at 50 mg/kg, ip; assay type: organism-based; design: dose 50 mg/kg, route intraperitoneal; conditions: in vivo; summary of the method: as §3
Nucleic Acid [19] = assay: Binding affinity to pUC18 DNA containing 50% AT assessed as middle of the peak at half height melting temperature at 1 uM by spectrophotometry analysis; assay type: nucleic-acid assay; summary of the method: as §2
Nucleic Acid [20] = assay: Binding affinity to polydAdT DNA containing 100% AT assessed as maximum melting temperature at 1 uM by spectrophotometry analysis; assay type: nucleic-acid assay; summary of the method: as §2
MRC5 = assay: Cytotoxicity against human MRC5 after 3 days; assay type: cell-based; conditions: MRC5, 72 h
Summary of the method: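 MRC-5SV2 cells were grown in Earle's MEM with 5% FCSi and plated at about 10^4 cells/well. After 3 days of incubation, viability was read fluorimetrically with resazurin (ex 550/em 590 nm). Growth reduction was expressed relative to untreated control wells, and CC50 was derived.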

Nucleic Acid [21] = assay: Binding affinity to pUC18 DNA containing 50% AT assessed as middle of the integrated surface melting temperature at 1 uM by spectrophotometry analysis; assay type: nucleic-acid assay; summary of the method: as §2
Nucleic Acid [22] = assay: Binding affinity to pUC18 DNA at pH 7.5 by UV-Vis spectrophotometry analysis; assay type: nucleic-acid assay
Summary of the method: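 A 10 μM drug solution was titrated at room temperature with linearized pUC18 DNA (50% AT), 0.1-50 μM base pairs final. Buffer was TE (10 mM Tris-HCl, 0.1 mM EDTA) with 5 mM NaCl, ionic strength 12 mM. UV-Vis absorption spectra were recorded at 220-380 nm. Kd = DNA concentration at which half the drug is bound.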

Plasmodium falciparum [23] = assay: Antiplasmodial activity against chloroquine-susceptible Plasmodium falciparum NF54 infected in human erythrocytes assessed as inhibition of [3H]hypoxanthine uptake after 48 hrs; assay type: functional, organism-based
Summary of the method: (§4)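 Asynchronous ring-stage cultures in human A Rh+ erythrocytes (RPMI 1640, HEPES, NaHCO3, hypoxanthine, 0.5% Albumax II, 5% CO2, 37 C), 1% parasitemia; top final drug concentration 30 μM. After 24 h, [3H]-hypoxanthine (0.2 μCi/well) added, further 48 h incubation; plates freeze-thawed, harvested, uptake counted; IC50 calculated.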

Nucleic Acid [24] = assay: Binding affinity to polydAdT DNA containing 100% AT assessed as middle of the integrated surface melting temperature at 1 uM by spectrophotometry analysis; assay type: nucleic-acid assay; summary of the method: as §2
Plasmodium falciparum [25] = assay: Antiplasmodial activity against chloroquine, pyrimethamine, cycloguanil-resistant Plasmodium falciparum K1 infected in human erythrocytes assessed as inhibition of [3H]hypoxanthine uptake after 48 hrs; assay type: functional, organism-based; summary of the method: as §4

Row | Structure (SMILES) | IC90 (Plasmodium falciparum [1]) | IC50 (Plasmodium falciparum [2]) | IC90 (Plasmodium falciparum [2]) | IC50 (Plasmodium falciparum [3]) | IC90 (Plasmodium falciparum [3]) | IC50 (Plasmodium falciparum [4]) | IC90 (Plasmodium falciparum [4]) | IC50 (Plasmodium falciparum [5]) | IC90 (Plasmodium falciparum [5]) | IC50 (Plasmodium falciparum [6]) | IC90 (Plasmodium falciparum [6]) | IC50 (Plasmodium falciparum [7]) | IC90 (Plasmodium falciparum [7]) | IC50 (Plasmodium falciparum [8]) | IC90 (Plasmodium falciparum [8]) | IC50 (Plasmodium falciparum [9]) | IC90 (Plasmodium falciparum [9]) | IC50 (Plasmodium falciparum [10]) | IC90 (Plasmodium falciparum [10]) | IC50 (Plasmodium falciparum [11]) | further results
1 | CCNCc1cc(Nc2ccnc3cc(Cl)ccc23)ccc1O [DESETHYL AMODIAQUINE] | 407 nM | 160 nM | 220 nM | 79.1 nM | 130 nM | 19.5 nM | 31.4 nM | 86.1 nM | 125 nM | 17.5 nM | 37 nM | 72.8 nM | 106 nM | 100 nM | 143 nM | 26.4 nM | 41.4 nM | 146 nM | 202 nM | 91.2 nM | IC50 (Plasmodium falciparum [1]): 318 nM; IC90 (Plasmodium falciparum [11]): 144 nM; IC50 (Plasmodium falciparum [12]): 77.5 nM; IC90 (Plasmodium falciparum [12]): 113 nM
2 | C=C[C@H]1CN2CC[C@H]1C[C@H]2[C@H](O)c1ccnc2ccc(OC)cc12 [QUININE] | 1200 nM | 496 nM | 1640 nM | 665 nM | 1110 nM | 104 nM | 597 nM | 531 nM | 995 nM | 61.8 nM | 464 nM | 627 nM | 1110 nM | 689 nM | 614 nM | 130 nM | 390 nM | 684 nM | 1250 nM | 619 nM | IC90 (Plasmodium falciparum [11]): 1510 nM; IC50 (Plasmodium falciparum [12]): 422 nM; IC90 (Plasmodium falciparum [12]): 843 nM
3 | Clc1ccc2c(NCCNC(CCN3CCCCC3)c3ccccc3)ccnc2c1 (configuration not stated) | 296 nM | 76 nM | 205 nM | 44.2 nM | 73.1 nM | 9.9 nM | 15.8 nM | 43.9 nM | 73.5 nM | 10.9 nM | 16 nM | 41.2 nM | 68.9 nM | 46.5 nM | 76.7 nM | 8 nM | 12.8 nM | 44 nM | 74.6 nM | 58.1 nM | Kd (Nucleic Acid [13]): 4 µM; IC50 (Plasmodium falciparum [1]): 135 nM; Tm (Nucleic Acid [14]): 46.5 °C; IC50 (NCH89): 5.6 µM; Tm (Nucleic Acid [15]): 73 °C; Activity (Mus musculus [16]): Toxic; Activity (Plasmodium berghei): Active; IC50 (Plasmodium falciparum [17]): 23.9 nM; Activity (Mus musculus [18]): Toxic; Tm (Nucleic Acid [19]): 75 °C; Tm (Nucleic Acid [20]): 46 °C; IC50 (MRC5): 8 µM; Tm (Nucleic Acid [21]): 74.4 °C; Kd (Nucleic Acid [22]): 1000 nM; IC50 (Plasmodium falciparum [23]): 8.7 nM; Tm (Nucleic Acid [24]): 46.4 °C; IC90 (Plasmodium falciparum [11]): 105 nM; IC50 (Plasmodium falciparum [25]): 32.6 nM; IC50 (Plasmodium falciparum [12]): 38.5 nM; IC90 (Plasmodium falciparum [12]): 68.4 nM
